Measurements from different studies.
Protocols differ between the studies behind these lines.
Technique: competition with immobilised ligand
RPS6KA5 C-terminal kinase domain: Ribosomal protein S6 kinase alpha-5, C-terminal kinase domain (RPS6KA5, Homo sapiens, UniProt O75582)
RPS6KA5 N-terminal kinase domain: Ribosomal protein S6 kinase alpha-5, N-terminal kinase domain (RPS6KA5, Homo sapiens, UniProt O75582)

| target | observed | concentration | remaining binding [%] | Structure (SMILES) |
| --- | --- | --- | --- | --- |
| RPS6KA5 C-terminal kinase domain | binding | 1 µM | 97 | COc1cnc(Nc2cccc(S(N)(=O)=O)c2)nc1N1CCN(c2ccccc2)CC1 |
| RPS6KA5 C-terminal kinase domain | binding | 1 µM | 100 | C[C@@H]1CCN(c2nccc(-c3cnn4ncccc34)n2)C1 |
| RPS6KA5 N-terminal kinase domain | binding | 1 µM | 100 | O=C(NCCCN1CCOCC1)c1ccc(Nc2nccc(-c3cc4ccccc4s3)n2)cc1 |
| RPS6KA5 N-terminal kinase domain | binding | 1 µM | 100 | CCN1CCN(Cc2ccc(C(=O)Nc3ccc(C)c(Oc4ccc5c(c4)CC(=O)N5)c3)cc2C(F)(F)F)CC1 |
| RPS6KA5 N-terminal kinase domain | cell-free assay | 0.1 µM | 100 | Cc1c[nH]c2nccc(Oc3c(F)cc(Nc4cc(Cl)nc(N)n4)cc3F)c12 |
| RPS6KA5 N-terminal kinase domain | binding | 1 µM | 100 | Cc1cnn2ncc(-c3ccnc(N(C)C)n3)c2c1 |
| RPS6KA5 C-terminal kinase domain | cell-free assay | 1 µM | 100 | O=C(O)c1cc(-c2ccc(C3CCNCC3)cc2)c2ccc(-c3ccc(C(F)(F)F)cc3)cc2c1 |
| RPS6KA5 C-terminal kinase domain | binding | 1 µM | 100 | CC1CCCN1c1nccc(-c2cnn3ncccc23)n1 (centres unmarked) |
| RPS6KA5 N-terminal kinase domain | cell-free assay | 1 µM | 100 | O=C(Nc1cccnn1)N1CC(C/C=C/c2cncc(Oc3ccc(C(F)(F)F)cn3)n2)C1 |
| RPS6KA5 C-terminal kinase domain | binding | 1 µM | 100 | O=C(Nc1c[nH]nc1C(=O)NC1CCNCC1)c1cc(F)cc(F)c1 |
| RPS6KA5 N-terminal kinase domain | binding | 1 µM | 100 | O=C(c1ccc(Nc2nccc(-c3cc4ccccc4s3)n2)cc1)N1CCC(N2CCCC2)CC1 |
| RPS6KA5 N-terminal kinase domain | cell-free assay | 5 µM | 91 | COc1ncc2cc3ccccc3nc2c1C#N |
| RPS6KA5 C-terminal kinase domain | binding | 1 µM | 100 | N[C@H]1CCN(c2nccc(-c3cnn4ncccc34)n2)C1 |
| RPS6KA5 C-terminal kinase domain | binding | 1 µM | 100 | COc1cnc(Nc2cccc(S(N)(=O)=O)c2)nc1N1CCN(c2ccccc2)C(=O)C1 |
| RPS6KA5 C-terminal kinase domain | cell-free assay | 1 µM | 100 | O=C(O)[C@@H]1[C@@H](Cn2nnc3ccccc3c2=O)CC[C@H]1C(=O)c1ccc(OCCC2CCOCC2)cc1 |
| RPS6KA5 N-terminal kinase domain | binding | 0.1 µM | 95 | C[C@@H](c1ccc(-n2cnc3c(N)ncnc32)cc1)N1CCc2nn(C)c(Cc3ccccc3)c2C1=O |
| RPS6KA5 N-terminal kinase domain | cell-free assay | 1 µM | 85 | CN([C@@H]1CCc2c(CC(=O)O)c3cc(S(C)(=O)=O)ccc3n2C1)S(=O)(=O)c1ccc(F)cc1 |
| RPS6KA5 C-terminal kinase domain | binding | 1 µM | 100 | c1cnn2ncc(-c3ccnc(N4CCC45COC5)n3)c2c1 |
| RPS6KA5 C-terminal kinase domain | binding | 1 µM | 88 | O=c1nc(-c2ccccn2)sc2ccccc12 |
| RPS6KA5 N-terminal kinase domain | binding | 1 µM | 100 | O=C(c1ccc(Nc2ncc(Cl)c(-c3ccc(Cl)s3)n2)cc1)N1CCC(N2CCCC2)CC1 |
